{"data": "Published values collected from several papers"}
{"SMILES": "NS(=O)(=O)OC[C@@H]1C[C@@H](n2ccc3c(N[C@H]4CCc5ccccc54)ncnc32)C[C@@H]1O", "test system": "human, plasma", "conditions": "intravenous, 35 mg/m², patients", "measurement": "half-life", "value": "5.1 h"}
{"SMILES": "NC(=S)NN=Cc1ncccc1N", "test system": "human, plasma", "conditions": "oral, 100 mg", "measurement": "half-life", "value": "1.5 h"}
{"SMILES": "N#C[C@@]12C[C@@H]1[C@@H](n1cnc3c(N[C@@H](C4CCC4)C4CC4)nc(I)nc31)[C@H](O)[C@@H]2O", "test": "chemical stability", "test system": "simulated intestinal fluid", "conditions": "2 h", "measurement": "compound remaining", "value": "97.8%"}
{"SMILES": "COc1ccc([C@@H](O)c2cc(-c3ncnc4cc(N5CCOCC5)ccc34)c(F)cc2Cl)nn1", "test system": "human, plasma", "conditions": "oral, 400 mg, single dose, patients", "measurement": "half-life", "value": "3.51 h"}
{"SMILES": "CC(C)n1c(Nc2cccnc2)nc2cnc(Nc3ccc(N4CCN(C)CC4)cc3)nc21", "test system": "male human, plasma", "conditions": "oral, 100 mg, single dose", "measurement": "half-life", "value": "35.4 h"}
{"SMILES": "Cc1c(C(=O)O)ccc2c3n(nc12)[C@@H]1[C@H](C3)N(CC2CC2)[C@@]2(C(=O)Nc3cc(Cl)ccc32)[C@H]1c1cccc(Cl)c1F", "test system": "female mouse, plasma", "conditions": "intravenous", "measurement": "Vd", "value": "0.44 L/kg"}
{"SMILES": "Cc1ccc(C(=O)Nc2ccc(CN3CCN(C)CC3)c(C(F)(F)F)c2)cc1C#Cc1cnc2[nH]ncc2c1", "test system": "human, plasma", "conditions": "oral, 20 mg, healthy volunteers", "measurement": "half-life", "value": "33.2 h"}
{"SMILES": "Cn1cc(Nc2nc(N)nc(-c3cccc(-n4ccc5cc(C6CC6)cc(F)c5c4=O)c3CO)n2)cn1", "test system": "human, plasma", "conditions": "oral, 300 mg, single dose, fasted, healthy volunteers", "measurement": "half-life", "value": "9.7 h"}
{"SMILES": "O=[N+]([O-])c1ccc(-c2ccc(O)cc2)c2cccnc12", "test system": "male CD-1 mouse, plasma", "conditions": "oral, 5 mg/kg", "measurement": "Vd/F", "value": "157 L/kg"}
{"SMILES": "CNC(=O)n1ccc2cc(Oc3ccnc(NC(=O)c4ccc(C5CCN(CCO)CC5)cc4)c3)c(OCCOC)cc21", "test system": "human, plasma", "conditions": "oral, 35 mg, single dose, healthy volunteers", "measurement": "half-life", "value": "21 h"}
